From ChEMBL document CHEMBL5344414, “Maleimide constrained BAD BH3 domain peptides as BCL-xL Inhibitors: A versatile approach to rapidly identify sites compatible with peptide constraining” (Bioorg Med Chem Lett, 2023) come the findings set out here.

As usually defined, the IC50 is the concentration that inhibits the measured activity by half. Higher therefore signals a need for much substance.

The target in this assay is BCL2L1/BAD (Homo sapiens, UniProt Q07817). Put plainly: Inhibition of BAD/His-SUMO tagged BCL-XL (1 to 209 residues; missing 27 to 82 residues) (unknown origin) overexpressed in Escherichia coli BL21 protein-protein interaction by fluorescence anisotropy competition assay. In a few lines:
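Final conditions: 200 nM BCL-xL, 50 nM tracer, 20 mM Tris, 150 mM NaCl, pH 7.6, 20 °C, with peptide titrated. Tracer Kd for BCL-xL was determined beforehand by direct titration (6 nM-125 μM protein).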
A general note: Polarisation of emitted light reports the rotation of a fluorescent probe.

Where a SMILES comes first, the peptide text is derived from it.

Chain of BCL2L1/BAD (Q92934 whole entry, the tested form may be a part): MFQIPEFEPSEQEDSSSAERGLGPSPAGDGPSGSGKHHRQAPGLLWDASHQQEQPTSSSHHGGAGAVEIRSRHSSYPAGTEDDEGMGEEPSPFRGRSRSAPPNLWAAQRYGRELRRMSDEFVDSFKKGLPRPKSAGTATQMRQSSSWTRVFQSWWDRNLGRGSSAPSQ
Chain of BCL2L1/BAD (Q07817 whole entry, the tested form may be a part): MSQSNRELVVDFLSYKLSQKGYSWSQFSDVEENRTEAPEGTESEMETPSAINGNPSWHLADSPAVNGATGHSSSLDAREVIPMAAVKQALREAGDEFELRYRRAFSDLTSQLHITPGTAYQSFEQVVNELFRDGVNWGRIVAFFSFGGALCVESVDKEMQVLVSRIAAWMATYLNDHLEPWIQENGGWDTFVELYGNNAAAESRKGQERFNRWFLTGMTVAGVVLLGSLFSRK

As for `CSCC[C@H](NC(=O)[C@@H]1CS2=S(C[C@H](NC(=O)CNC(=O)[C@H](Cc3ccc(O)cc3)NC(=O)[C@H](CCCNC(=N)N)NC(C)=O)C(=O)N[C@@H](CCC(=O)O)C(=O)N[C@@H](CC(C)C)C(=O)N[C@@H](CCCNC(=N)N)C(=O)N1)C(=O)NC2=O)C(=O)N[C@@H](CO)C(=O)N[C@@H](CC(=O)O)C(=O)N[C@@H](CCC(=O)O)C(=O)N[C@@H](Cc1ccccc1)C(=O)N[C@H](C(=O)N[C@@H](CC(=O)O)C(=O)N[C@@H](CO)C(=O)N[C@@H](Cc1ccccc1)C(=O)N[C@@H](CCCCN)C(=O)N[C@@H](CCCCN)C(N)=O)C(C)C` (stereo partly specified), the IC50 was > 50 µM. Regarding `CSCC[C@H](NC(=O)[C@H](CCCNC(=N)N)NC(=O)[C@H](CCCNC(=N)N)NC(=O)[C@H](CC(C)C)NC(=O)[C@H](CCC(=O)O)NC(=O)[C@H](CCCNC(=N)N)NC(=O)CNC(=O)[C@H](Cc1ccc(O)cc1)NC(=O)[C@H](CCCNC(=N)N)NC(C)=O)C(=O)N[C@@H](CO)C(=O)N[C@H]1CS2=S(C[C@@H](C(=O)N[C@@H](CO)C(=O)N[C@@H](Cc3ccccc3)C(=O)N[C@@H](CCCCN)C(=O)N[C@@H](CCCCN)C(N)=O)NC(=O)[C@H](C(C)C)NC(=O)[C@H](Cc3ccccc3)NC(=O)[C@H](CCC(=O)O)NC1=O)C(=O)NC2=O` (stereo partly specified), the IC50 is > 50 µM. For the molecule `CSCC[C@H](NC(=O)[C@H](CCCNC(=N)N)NC(=O)[C@H](CCCNC(=N)N)NC(=O)[C@H](CC(C)C)NC(=O)[C@@H]1CS2=S(C[C@H](NC(C)=O)C(=O)N[C@@H](Cc3ccc(O)cc3)C(=O)NCC(=O)N[C@@H](CCCNC(=N)N)C(=O)N1)C(=O)NC2=O)C(=O)N[C@@H](CO)C(=O)N[C@@H](CC(=O)O)C(=O)N[C@@H](CCC(=O)O)C(=O)N[C@@H](Cc1ccccc1)C(=O)N[C@H](C(=O)N[C@@H](CC(=O)O)C(=O)N[C@@H](CO)C(=O)N[C@@H](Cc1ccccc1)C(=O)N[C@@H](CCCCN)C(=O)N[C@@H](CCCCN)C(N)=O)C(C)C` (stereo partly specified), the 50% inhibitory concentration (IC50) was found to be 5.5 µM. `CSCC[C@H](NC(=O)[C@H](CCCNC(=N)N)NC(=O)[C@@H]1CS2=S(C[C@H](NC(=O)[C@H](Cc3ccc(O)cc3)NC(=O)[C@H](CCCNC(=N)N)NC(C)=O)C(=O)N[C@@H](CCCNC(=N)N)C(=O)N[C@@H](CCC(=O)O)C(=O)N[C@@H](CC(C)C)C(=O)N1)C(=O)NC2=O)C(=O)N[C@@H](CO)C(=O)N[C@@H](CC(=O)O)C(=O)N[C@@H](CCC(=O)O)C(=O)N[C@@H](Cc1ccccc1)C(=O)N[C@H](C(=O)N[C@@H](CC(=O)O)C(=O)N[C@@H](CO)C(=O)N[C@@H](Cc1ccccc1)C(=O)N[C@@H](CCCCN)C(=O)N[C@@H](CCCCN)C(N)=O)C(C)C` (stereo partly specified): the IC50 is > 50 µM. The value for `CSCC[C@@H]1NC(=O)[C@H](CCCNC(=N)N)NC(=O)[C@@H](NC(=O)[C@H](CC(C)C)NC(=O)[C@H](CCC(=O)O)NC(=O)[C@H](CCCNC(=N)N)NC(=O)CNC(=O)[C@H](Cc2ccc(O)cc2)NC(=O)[C@H](CCCNC(=N)N)NC(C)=O)CS2=S(C[C@@H](C(=O)N[C@@H](CCC(=O)O)C(=O)N[C@@H](Cc3ccccc3)C(=O)N[C@H](C(=O)N[C@@H](CC(=O)O)C(=O)N[C@@H](CO)C(=O)N[C@@H](Cc3ccccc3)C(=O)N[C@@H](CCCCN)C(=O)N[C@@H](CCCCN)C(N)=O)C(C)C)NC(=O)[C@H](CO)NC1=O)C(=O)NC2=O` (stereo partly specified) was > 50 µM; that for `CSCC[C@H](NC(=O)[C@H](CCCNC(=N)N)NC(=O)[C@H](CCCNC(=N)N)NC(=O)[C@H](CC(C)C)NC(=O)[C@H](CCC(=O)O)NC(=O)[C@H](CCCNC(=N)N)NC(=O)CNC(=O)[C@H](Cc1ccc(O)cc1)NC(=O)[C@H](CCCNC(=N)N)NC(C)=O)C(=O)N[C@H]1CS2=S(C[C@@H](C(=O)N[C@@H](CC(=O)O)C(=O)N[C@@H](CO)C(=O)N[C@@H](Cc3ccccc3)C(=O)N[C@@H](CCCCN)C(=O)N[C@@H](CCCCN)C(N)=O)NC(=O)[C@H](Cc3ccccc3)NC(=O)[C@H](CCC(=O)O)NC(=O)[C@H](CC(=O)O)NC1=O)C(=O)NC2=O` (stereo partly specified) was > 50 µM; that for `CSCC[C@H](NC(=O)[C@H](CCCNC(=N)N)NC(=O)[C@H](CCCNC(=N)N)NC(=O)[C@H](CC(C)C)NC(=O)[C@H](CCC(=O)O)NC(=O)[C@H](CCCNC(=N)N)NC(=O)CNC(=O)[C@H](Cc1ccc(O)cc1)NC(=O)[C@H](CCCNC(=N)N)NC(C)=O)C(=O)N[C@@H](CO)C(=O)N[C@@H](CC(=O)O)C(=O)N[C@H]1CS2=S(C[C@@H](C(=O)N[C@@H](Cc3ccccc3)C(=O)N[C@@H](CCCCN)C(=O)N[C@@H](CCCCN)C(N)=O)NC(=O)[C@H](CC(=O)O)NC(=O)[C@H](C(C)C)NC(=O)[C@H](Cc3ccccc3)NC1=O)C(=O)NC2=O` (stereo partly specified) was > 50 µM.

With `CSCC[C@H](NC(=O)[C@H](CCCNC(=N)N)NC(=O)[C@H](CCCNC(=N)N)NC(=O)[C@H](CC(C)C)NC(=O)[C@H](CS)NC(=O)[C@H](CCCNC(=N)N)NC(=O)CNC(=O)[C@H](Cc1ccc(O)cc1)NC(=O)[C@H](CS)NC(C)=O)C(=O)N[C@@H](CO)C(=O)N[C@@H](CC(=O)O)C(=O)N[C@@H](CCC(=O)O)C(=O)N[C@@H](Cc1ccccc1)C(=O)N[C@H](C(=O)N[C@@H](CC(=O)O)C(=O)N[C@@H](CO)C(=O)N[C@@H](Cc1ccccc1)C(=O)N[C@@H](CCCCN)C(=O)N[C@@H](CCCCN)C(N)=O)C(C)C` (Ac-CYGRCLRRMSDEFVDSFKK-NH2), the IC50 worked out at 5.1 µM.

In the case of `CSCC[C@H](NC(=O)[C@H](CCCNC(=N)N)NC(=O)[C@H](CS)NC(=O)[C@H](CC(C)C)NC(=O)[C@H](CCC(=O)O)NC(=O)[C@H](CCCNC(=N)N)NC(=O)[C@H](CS)NC(=O)[C@H](Cc1ccc(O)cc1)NC(=O)[C@H](CCCNC(=N)N)NC(C)=O)C(=O)N[C@@H](CO)C(=O)N[C@@H](CC(=O)O)C(=O)N[C@@H](CCC(=O)O)C(=O)N[C@@H](Cc1ccccc1)C(=O)N[C@H](C(=O)N[C@@H](CC(=O)O)C(=O)N[C@@H](CO)C(=O)N[C@@H](Cc1ccccc1)C(=O)N[C@@H](CCCCN)C(=O)N[C@@H](CCCCN)C(N)=O)C(C)C` (Ac-RYCRELCRMSDEFVDSFKK-NH2), the IC50 amounted to 11.8 µM. Turning to `CSCC[C@H](NC(=O)[C@H](CS)NC(=O)[C@H](CCCNC(=N)N)NC(=O)[C@H](CC(C)C)NC(=O)[C@H](CCC(=O)O)NC(=O)[C@H](CS)NC(=O)CNC(=O)[C@H](Cc1ccc(O)cc1)NC(=O)[C@H](CCCNC(=N)N)NC(C)=O)C(=O)N[C@@H](CO)C(=O)N[C@@H](CC(=O)O)C(=O)N[C@@H](CCC(=O)O)C(=O)N[C@@H](Cc1ccccc1)C(=O)N[C@H](C(=O)N[C@@H](CC(=O)O)C(=O)N[C@@H](CO)C(=O)N[C@@H](Cc1ccccc1)C(=O)N[C@@H](CCCCN)C(=O)N[C@@H](CCCCN)C(N)=O)C(C)C` (Ac-RYGCELRCMSDEFVDSFKK-NH2), the IC50 came to 6.8 µM. Regarding `CSCC[C@H](NC(=O)[C@H](CCCNC(=N)N)NC(=O)[C@H](CS)NC(=O)[C@H](CC(C)C)NC(=O)[C@H](CCC(=O)O)NC(=O)[C@H](CCCNC(=N)N)NC(=O)CNC(=O)[C@H](Cc1ccc(O)cc1)NC(=O)[C@H](CCCNC(=N)N)NC(C)=O)C(=O)N[C@@H](CO)C(=O)N[C@@H](CS)C(=O)N[C@@H](CCC(=O)O)C(=O)N[C@@H](Cc1ccccc1)C(=O)N[C@H](C(=O)N[C@@H](CC(=O)O)C(=O)N[C@@H](CO)C(=O)N[C@@H](Cc1ccccc1)C(=O)N[C@@H](CCCCN)C(=O)N[C@@H](CCCCN)C(N)=O)C(C)C` (Ac-RYGRELCRMSCEFVDSFKK-NH2), the IC50 was > 50 µM.
